The source of these data is ChEMBL document CHEMBL1125135, “Synthesis and central nervous system actions of thyrotropin-releasing hormone analogues containing a dihydroorotic acid moiety” (J Med Chem, 1990).

The test system of data set [1] is Mus musculus. Kind of data set: Effect on pentobarbitol anesthesia (antagonist activity) in mice by intravenous (iv) administration relative to TRH. The data set is classed as functional, organism-based. The gist of the method: (§1)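 Mouse CNS tests followed methods from the authors' earlier paper. The potency ratio versus TRH comes from dose-response data for the test compound and TRH using the parallel line assay method.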

Data set [2] has as its system Mus musculus. Kind of data set: Effect on reserpine-induced hypothermia (antagonist activity) in mice by intraperitoneal (ip) administration relative to TRH. The data set is classed as functional, organism-based. The gist of the method: as §1
Data set [3] has as its system Mus musculus. Kind of data set: Evaluated for the effect on spontaneous locomotor activity in mice by intraperitoneal (ip) administration relative to TRH.
Data set [4] deals with Mus musculus. Kind of data set: Toxicity and mortality indicates the number of dead animals / number of animals used at dose of 500 mg/kg by administering intravenously (iv) in 3 mice. Type of data set: organism-based. Also on record: dose 500 mg/kg, route intravenous. The settings on record: in vivo. Put shortly: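 Acute toxicity in male Std/ddY mice (26-28 g), three to 10 per group. Compound dissolved in physiological saline and given as a single iv dose of 500 mg/kg. Animals observed for 1 week at 23-24 °C. Mortality recorded as dead/used.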

Active and inactive are the calls of the source. The calls are words filed in the database; no cut-off is given here.

With `CCCCCCCCCCCCCCCCCCN1C(=O)C[C@@H](C(=O)N[C@H](Cc2c[nH]cn2)C(=O)N2CCC[C@@H]2C(N)=O)NC1=O`, the result in data set [1], in data set [2] and in data set [3] was inactive.

`C=CCN1C(=O)C[C@@H](C(=O)N[C@@H](Cc2c[nH]cn2)C(=O)N2CCC[C@H]2C(N)=O)NC1=O` displayed a Mortality in data set [4] of 1.

Take `CCCN1C(=O)C[C@@H](C(=O)N[C@@H](Cc2c[nH]cn2)C(=O)N2CCC[C@H]2C(N)=O)NC1=O`: the Mortality in data set [4] is on record as 0.

As for `CN1C(=O)C[C@@H](C(=O)N[C@H](Cc2c[nH]cn2)C(=O)O)NC1=O`, the outcome in data set [1], in data set [2] and in data set [3] was inactive. Besides, the Mortality in data set [4] worked out at 0.

On to `CN1C(=O)C[C@@H](C(=O)N[C@H](Cc2c[nH]cn2)C(=O)N2CCC[C@@H]2C(=O)O)NC1=O`, for which the result in data set [1], in data set [2] and in data set [3] was inactive. This compound registered a Mortality in data set [4] of 0.

`CCCCN1C(=O)C[C@@H](C(=O)N[C@@H](Cc2c[nH]cn2)C(=O)N2CCC[C@H]2C(N)=O)NC1=O` displayed a Mortality in data set [4] of 1.

As to `CN1C(=O)N(Cc2ccccc2)C(=O)CC1C(=O)N[C@@H](Cc1c[nH]cn1)C(=O)N1CCC[C@H]1C(N)=O` (mixture of isomers), the result in data set [1], in data set [2] and in data set [3] was inactive. In data set [4], the Mortality worked out at 0.

For `CN1C(=O)C[C@@H](C(=O)N[C@H](Cc2c[nH]cn2)C(=O)N2CCC[C@H]2C(N)=O)NC1=O`, the result in data set [1], in data set [2] and in data set [3] was inactive. Besides, the Mortality in data set [4] was determined as 0.

In data set [4], `CC(C)N1C(=O)C[C@@H](C(=O)N[C@@H](Cc2c[nH]cn2)C(=O)N2CCC[C@H]2C(N)=O)NC1=O` came in with a Mortality of 0.

Take `NCCN1C(=O)CC(C(=O)N[C@@H](Cc2c[nH]cn2)C(=O)N2CCC[C@H]2C(N)=O)NC1=O` (mixture of isomers): the result in data set [1], in data set [2] and in data set [3] was inactive. Moreover, the Mortality in data set [4] was 0.

As for `CN(C)C(=O)[C@H]1CCCN1C(=O)[C@@H](Cc1c[nH]cn1)NC(=O)[C@@H]1CC(=O)N(C)C(=O)N1`, the outcome in data set [1], in data set [2] and in data set [3] was inactive. In addition, the Mortality in data set [4] worked out at 0.

As for `CN1C(=O)NC(=O)C[C@H]1C(=O)N[C@H](Cc1c[nH]cn1)C(=O)N1CCC[C@@H]1C(N)=O`, the result in data set [1], in data set [2] and in data set [3] was inactive.

For `COC(=O)[C@@H](Cc1c[nH]cn1)NC(=O)[C@@H]1CC(=O)N(C)C(=O)N1`, the result in data set [1], in data set [2] and in data set [3] was inactive. Also, the Mortality in data set [4] amounted to 0.

On to `NC(=O)[C@@H]1CCCN1C(=O)[C@H](Cc1c[nH]cn1)NC(=O)[C@@H]1CC(=O)N(CCF)C(=O)N1`, for which, in data set [4], the Mortality was 1.

Compound `CN1C(=O)C[C@@H](C(=O)N[C@@H](Cc2c[nH]cn2)C(=O)N2CCC[C@H]2C(N)=O)N(C)C1=O` gave a Mortality in data set [4] of 0.

`CN1C(=O)NC(=O)C[C@H]1C(=O)N[C@@H](Cc1c[nH]cn1)C(=O)N1CCC[C@H]1C(N)=O` gave a Mortality in data set [4] of 0.

The compound `NC(=O)[C@@H]1CCCN1C(=O)[C@H](Cc1c[nH]cn1)NC(=O)[C@@H]1CC(=O)N(Cc2ccccc2)C(=O)N1` gave a Mortality in data set [4] of 3.

In data set [4], `CCCCCN1C(=O)C[C@@H](C(=O)N[C@@H](Cc2c[nH]cn2)C(=O)N2CCC[C@H]2C(N)=O)NC1=O` gave a Mortality of 2.

Regarding `CCCCCN1C(=O)C[C@@H](C(=O)N[C@H](Cc2c[nH]cn2)C(=O)N2CCC[C@@H]2C(N)=O)NC1=O`, the result in data set [2] and in data set [3] was inactive.
